Beta cell apopt: inhibitors of cytokine-induced beta cell apoptosis, primary screen, luminescence. INS-1E cytokine-induced death, ATP luminescence, 48 h; percent of positive-control rescue, neutral wells zero. protection from apoptosis, % (no concentration beside the values). hit rate 0.8% among 300,000. AID 435005, 2010;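 active means Every replicate reaches about 75%, or at least half do and their mean reaches it too, limit read from the data; inconclusive means At least half of replicates reach the limit but their mean does not; inactive means Under half of replicates reach the limit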;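 further: 0% = cytokine-treated negative control wells and 100% = positive control rescue; higher means more ATP so stronger rescue from cytokine killing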
Mdm2 MdmX PPI: inhibitors of human Mdm2-MdmX association, primary screen, cell-based, luminescence, split luciferase, SaOS-2, uHTS; Protein Mdm4 (Homo sapiens) + E3 ubiquitin-protein ligase Mdm2 (Homo sapiens), …; SaOS-2 split-luciferase Mdm2/MdmX complementation; inhibition, % at 8 µM; hit rate 3% among 330,000; AID 485346, 2010;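 active means inhibition of at least 50% at 8 µM in the primary screen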
Target sequence (O15151 whole entry, looked up): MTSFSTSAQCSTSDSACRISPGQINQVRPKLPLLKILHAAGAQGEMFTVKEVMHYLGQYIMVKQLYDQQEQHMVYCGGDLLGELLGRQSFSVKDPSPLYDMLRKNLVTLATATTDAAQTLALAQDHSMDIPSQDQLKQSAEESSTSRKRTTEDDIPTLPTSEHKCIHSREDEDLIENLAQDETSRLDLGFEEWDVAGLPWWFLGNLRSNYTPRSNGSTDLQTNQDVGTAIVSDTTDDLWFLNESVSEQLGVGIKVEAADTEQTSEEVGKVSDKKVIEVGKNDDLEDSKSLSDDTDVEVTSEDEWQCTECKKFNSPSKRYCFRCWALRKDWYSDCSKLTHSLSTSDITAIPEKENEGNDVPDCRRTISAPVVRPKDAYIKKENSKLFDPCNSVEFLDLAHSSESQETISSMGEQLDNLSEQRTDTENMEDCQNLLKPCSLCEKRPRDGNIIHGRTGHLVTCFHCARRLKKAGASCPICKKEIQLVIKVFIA
Target sequence (Q00987 whole entry, looked up): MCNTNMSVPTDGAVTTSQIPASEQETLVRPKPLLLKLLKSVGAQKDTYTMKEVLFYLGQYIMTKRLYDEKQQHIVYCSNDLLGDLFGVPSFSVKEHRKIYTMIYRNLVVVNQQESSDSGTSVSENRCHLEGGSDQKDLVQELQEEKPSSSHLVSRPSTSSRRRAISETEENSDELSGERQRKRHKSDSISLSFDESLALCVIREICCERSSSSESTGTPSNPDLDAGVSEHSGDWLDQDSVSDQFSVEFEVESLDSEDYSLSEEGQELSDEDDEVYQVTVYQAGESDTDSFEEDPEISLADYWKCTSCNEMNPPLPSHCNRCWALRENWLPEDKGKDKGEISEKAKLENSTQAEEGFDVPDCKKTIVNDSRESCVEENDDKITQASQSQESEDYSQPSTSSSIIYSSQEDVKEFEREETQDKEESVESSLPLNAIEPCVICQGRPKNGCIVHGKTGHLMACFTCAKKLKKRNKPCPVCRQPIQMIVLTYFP
CSC inhib: cancer stem cell viability inhibitors, primary screen, luminescence. cancer stem cell-like cells viability. hit rate 1.1% among 300,000. inhibition, % at 7.5 µM; in the data active means inhibition above about 75%; inconclusive means no clear call, values can overlap the other calls; tested in HMLE shEcad cells
T cruzi repl: inhibitors of intracellular T. cruzi growth, primary screen, luminescence, NIH3T3 host cells. T. cruzi beta-gal in NIH3T3, 90 h. inhibition, % (no concentration beside the values). hit rate 1.4% among 300,000. AID 1885, 2009;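 active means mean inhibition across valid replicates above about 55%, limit read from the data; inconclusive means mean below that limit but half or more replicates reach it; inactive means mean below it, under half of replicates reach it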;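 further: signal also drops with host cell toxicity which is not excluded here; 0% = plate median of DMSO wells and 100% = zero luminescence signal; higher percent means less beta-gal luminescence so fewer parasites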
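System: mouse NIH/3T3 fibroblasts infected with β-gal-expressing T. cruzi Tulahuen C4 / Input: NIH/3T3 cells, 5,000 per well / Buffer or medium: Low-serum DMEM with 2% FBS / Probe or stimulus: 5000 reporter trypomastigotes per well / Schedule: ≥90 h infection period, 3 h prior cell attachment / Measured by: GalScreen luminescence, 60 min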
L major viab: Leishmania major promastigote growth inhibition, primary screen. hit rate 9% among 200,000. Leishmania major promastigotes, resazurin fluorescence viability. inhibition, % at 10 µM; in the data active means inhibition above about 50%;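 further: promastigotes grown with compound for 44 hours at 28 °C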
SKKanGAS inh: S. pyogenes SKKanGAS growth inhibitors in kanamycin, primary screen, streptokinase expression inhibitor project, SKKanGAS strain, BacTiter-Glo luminescence; 6 h; inhibition, % at 7.5 µM; hit rate 1.3% among 300,000; AID 1662, 2009;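 active means mean replicate score, as percent of positive control median, at least 50; inconclusive means mean below 50 but one replicate at or above 50; inactive means mean and every replicate below 50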;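 further: strain carries kanamycin resistance gene driven by streptokinase promoter and grows in 40 µg/ml kanamycin; loss of luminescence reflects streptokinase promoter inhibition or plain growth inhibition; 0% = median of DMSO wells and 100% = positive control at its reference dose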
Mdm2 MdmX conf: Mdm2-MdmX complex disruptors, retested hits, confirmation, luminescence, single concentration. shares compounds with Mdm2 MdmX PPI. Mdm2-MdmX binding, luminescent assay. inhibition, % at 8 µM. hit rate 55% among 10,000. AID 489028, 2010; in the data active means inhibition above about 40%
Full FLuc ctr: full-length luciferase signal inhibition, confirmation, counter-screen for Mdm2/MdmX interaction inhibitor project, cell-based, single concentration, SaOS-2; shares compounds with Mdm2 MdmX PPI; SaOS-2 full-length luciferase counterscreen, luminescence; inhibition, % at 8 µM; hit rate 77% among 6,200; AID 504607, 2011;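 active means mean inhibition at 8 µM reaching about 37%, which flags the compound as non-specific, limit read from the data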;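 further: p53-null SaOS-2 cells with luciferase driven by a doxycycline-inducible promoter; compound on cells about two nights before reading with doxycycline added after day one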
* = called active by the depositor; ? = inconclusive; . = no result shown. Only some compounds are listed: those with a hit (about 9.4% of all), similar ones and a draw of the others.

SMILES | Beta cell apopt | Mdm2 MdmX PPI | CSC inhib | T cruzi repl | L major viab | SKKanGAS inh | Mdm2 MdmX conf | Full FLuc ctr
O=C(C[C@H]1C/C=C\CC[C@@H](Cc2ccc(F)cc2)C(=O)O[C@@H](c2ccccc2)CNC1=O)N[C@@H](CO)Cc1ccccc1 | 3.9 | 14.4 | -4.7 | . | . | . | . | .
COc1cc(C#Cc2c(C=O)n(C)c3ccccc23)cc(OC)c1 | -1.7 | 65.6* | 32.1 | . | . | . | 39.0 | 77.8*
CCOc1cccc2sc(N(CCN(C)C)C(=O)c3ccc4c(c3)OCCO4)nc12 | -15.6 | -9.3 | -6.6 | 2.6 | . | 2.3 | . | .
O=c1nc(Nc2ccc(OCc3ccccc3)cc2)sc2ncccc12 | -3.7 | 69.3* | 48.1 | 5.3 | -6.8 | -10.4 | 82.1* | 23.4
COc1ccc(NC(=O)c2ccc(OC)c(S(=O)(=O)N3CCCCC3C)c2)cn1 (centres undefined) | 1.7 | -9.1 | . | . | . | . | . | .
CCN(CC)CCSc1nnc2c3cc(F)ccc3n(Cc3ccccc3)c2n1 | 2.5 | 17.7 | 44.3 | 44.0 | . | 2.6 | . | .
Cc1ccc2[nH]c(C(=O)N3CCN(c4cccc(Cl)c4)CC3)cc2c1 | -0.4 | -4.9 | -8.4 | 6.4 | . | -3.0 | . | .
Cc1nc(C)c(C(=O)O)c(-c2cccs2)c1C(=O)O | -2.8 | 5.9 | 6.3 | -5.5 | . | -4.7 | . | .
O=C(N/N=C/c1c(O)ccc2ccccc12)c1cccnc1 | 96.4* | 69.6* | ? | 66.2* | . | 23.9 | 74.2* | 29.9
CC(C)C(=O)Nc1nc2c(c(=O)[nH]1)CCCC2 | -6.1 | 0.8 | -3.9 | -1.5 | -9.4 | 2.4 | . | .
Cc1ccc(SCC(=O)Nc2ccc(N3CCOCC3)cc2)cc1C | 8.6 | 7.0 | . | . | . | . | . | .
CCOC(=O)c1c(C)nc2sc(C(=O)Nc3ccccc3)c(N)c2c1-c1ccc(OC)cc1 | 35.5 | 59.5* | -9.3 | 26.6 | 96.6* | 20.6 | 35.5 | .
N#Cc1ccc(-c2csc(NNC(=O)c3ccc(Br)cc3)n2)cc1 | 77.7* | 77.2* | 9.2 | . | 41.4 | 24.3 | 58.8* | 10.1
CC(=O)/C(C#N)=C1\NC(=O)C(Cc2ccc(C)c(C)c2)S1 (centres undefined) | 6.6 | 83.7* | 49.2 | -2.8 | -7.6 | 8.2 | 90.7* | 32.1
CC(NC(=O)/C(C#N)=C/c1ccc([N+](=O)[O-])o1)c1ccccc1 (centres undefined) | 40.7 | 100.3* | . | 35.8 | . | 57.5* | 32.8 | .
CCOc1cc(NC(=O)c2ccccc2C)c(OCC)cc1NC(=O)C1=Cc2ccccc2OC1 | 0.6 | 61.7* | . | 3.6 | -5.5 | 1.3 | 16.4 | .
CN1CCN(C(=O)CCN2C(=O)/C(=C/c3cccc(Br)c3)SC2=S)CC1 | -34.6 | 49.2 | 53.1 | -1.1 | . | 1.4 | . | .
CNC(=O)C(=O)N/N=C/c1cccnc1 | -1.1 | 25.1 | -7.4 | 3.1 | . | 1.6 | . | .
CCCn1c(C(C)NS(=O)(=O)c2ccccc2)n[nH]c1=S (centres undefined) | 2.8 | 12.1 | -5.3 | -2.4 | . | -0.4 | . | .
CCC(C)/C(C)=N/NC(=O)CNS(=O)(=O)c1ccc([N+](=O)[O-])cc1 (centres undefined) | -2.9 | 36.2 | -4.3 | 6.3 | 1.6 | -7.9 | . | .
CCCN(CCC)CCCNC(=O)c1cn(CC)c2ccc(S(=O)(=O)N3CCc4ccccc4C3)cc2c1=O | 4.4 | 74.8* | 0.7 | 27.5 | 99.4* | -0.8 | 36.2 | 63.3*
COc1ccc(C(=O)C[n+]2cccc(C)c2C)cc1[N+](=O)[O-] | 2.7 | 12.9 | -4.6 | -10.0 | -6.9 | -3.6 | . | .
COc1ccc(C2=Nn3c(nnc3-c3cccnc3)SC2)cc1OC | 7.8 | 51.2* | -23.1 | -8.1 | . | 11.6 | 22.5 | .
Cc1nnc(NC(=O)c2cccc(S(=O)(=O)N(C)c3cccc(Cl)c3)c2)s1 | 3.0 | -6.2 | -13.9 | . | . | . | . | .
CCN(Cc1ccccc1)C(c1ccccn1)c1nnnn1C1CCCCC1 (centres undefined) | 9.6 | 3.4 | -8.9 | 5.8 | 33.5 | -17.4 | . | .
SMILES | Beta cell apopt | Mdm2 MdmX PPI | CSC inhib | T cruzi repl | L major viab | SKKanGAS inh | Mdm2 MdmX conf | Full FLuc ctr
Clc1nc2c(-c3ccccc3)nnn2c2ccccc12 | -4.9 | 100.4* | 71.0 | 64.3* | . | -2.5 | 54.9* | 51.4*
CC(C)n1cc(/C=C(\C#N)S(=O)(=O)c2ccccc2)c2ccccc21 | 3.2 | 20.3 | -3.9 | 10.2 | -0.8 | 10.3 | . | .
Cc1sc2nc(C3CCCCC3)nc(SCC(=O)N3CC(=O)Nc4ccccc43)c2c1C | -7.2 | 55.7* | -1.9 | -13.6 | -1.4 | 19.9 | 18.1 | .
Cc1ccc(NC(=S)NCc2ccc3[nH]c4c(c3c2)CCCC4)cc1 | -3.9 | 72.0* | . | -0.6 | 17.0 | 7.4 | 7.8 | .
COCCN(Cc1nc(C(c2ccccc2)c2ccccc2)no1)C(C)C | 0.3 | 23.0 | -17.2 | -6.4 | . | -0.9 | . | .
Cc1ccc(-n2nnnc2SCC(=O)Nc2ccc3c(c2)OCCO3)cc1C | 2.5 | 5.6 | -8.7 | -6.7 | 12.5 | 5.0 | . | .
O=C(COc1ccccc1F)Nc1cc(S(=O)(=O)N2CCOCC2)ccc1N1CCOCC1 | -3.5 | -26.7 | 13.1 | 10.9 | 37.2 | 0.3 | . | .
COc1ccc(COC(=O)C2CCN(S(=O)(=O)c3ccc(C)cc3)CC2)cc1 | 0.6 | 16.3 | -16.4 | -6.5 | . | 2.1 | . | .
CC(=O)/C(C#N)=C1\NC(=O)C(Cc2ccccc2Cl)S1 (centres undefined) | -5.0 | 87.0* | -1.9 | -2.4 | 2.4 | 12.6 | 90.5* | 30.1
O=C(Oc1ccc(/C=N/Nc2ccccc2)cc1)c1ccccc1 | 2.3 | -7.8 | 20.9 | -8.2 | 49.7 | 11.6 | . | .
CCOC(=O)c1cc(-c2cc(OC)c(OC)c(OC)c2)nc2c1c(=O)[nH]c(=O)n2Cc1ccccc1 | 12.6 | 57.3* | 8.9 | 44.5 | 6.1 | 45.2 | 56.1* | 86.3*
COc1cc(/C=C/C(=O)c2ccc([N+](=O)[O-])o2)ccc1O | 114.7* | 100.3* | 4.6 | ? | . | 72.5* | 100.2* | 0.7
COC(=O)C1CN(C(=O)C(C)Oc2ccc(F)cc2)c2ccccc2O1 (centres undefined) | -10.4 | 7.3 | -6.0 | -5.1 | . | 2.2 | . | .
COc1cccc(/C=C2\SC(=S)N(CCCC(=O)N(CCO)c3ccccc3)C2=O)c1 | -49.3 | 99.4* | 20.4 | 44.6 | . | 13.8 | 60.1* | 15.7
Nc1nc(Nc2cccc(C(F)(F)F)c2)nc(C(F)(F)F)n1 | 2.4 | 16.0 | 3.1 | 0.9 | 21.9 | 7.4 | . | .
C=CCn1c(C)c(/C=C/c2cc[n+](C)cc2)c2ccccc21 | 97.4* | 64.2* | 14.9 | 74.5* | . | -4.0 | 40.7* | 69.4*
CCCCCCCCNC(C)C(O)c1ccc(SC(C)C)cc1 (centres undefined) | 117.3* | 95.1* | 101.7* | ? | 100.3* | 0.2 | 15.2 | .

Bioassay records (PubChem)
